Experimental findings from ChEMBL document CHEMBL1914441, “Discovery and optimization of a biphenylacetic acid series of prostaglandin D2 receptor DP2 antagonists with efficacy in a murine model of allergic rhinitis” (Bioorg Med Chem Lett, 2011) are described below.

Data set [1] addresses T1, Prostaglandin D2 receptor 2 (Homo sapiens, UniProt Q9Y5Y4).
T1 sequence (Q9Y5Y4 whole entry): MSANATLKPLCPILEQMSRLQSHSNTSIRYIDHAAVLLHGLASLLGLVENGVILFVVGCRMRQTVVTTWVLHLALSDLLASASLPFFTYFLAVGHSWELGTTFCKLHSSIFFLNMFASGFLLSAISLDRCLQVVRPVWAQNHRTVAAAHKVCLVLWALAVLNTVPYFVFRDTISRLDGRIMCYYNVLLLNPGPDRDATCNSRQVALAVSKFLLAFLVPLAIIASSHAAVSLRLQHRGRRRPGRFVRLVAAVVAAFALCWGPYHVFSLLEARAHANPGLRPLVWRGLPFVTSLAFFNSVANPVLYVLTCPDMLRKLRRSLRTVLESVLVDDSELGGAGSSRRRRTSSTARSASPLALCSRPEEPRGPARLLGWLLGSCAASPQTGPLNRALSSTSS
Put plainly: Displacement of [3H]-PGD2 from human prostanoid DP2 receptor expressed in human 293T cells by liquid scintillation counting. Format: cell-based. In short, it runs like this: (§1)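 Membranes from 293 cells stably expressing human DP2 were incubated with [³H]-PGD₂ across increasing compound concentrations. Membranes were harvested and washed, and bound radioactivity was counted. The IC50 is the concentration giving 50% inhibition of [³H]-PGD₂ binding. The assay was run without and with 0.2% human serum albumin to gauge protein shift. Mean of at least three experiments.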
(In a radioligand displacement assay an active substance lowers the binding of a labelled ligand.)

Data set [2] deals with T1, Prostaglandin D2 receptor 2. The data set is described as follows: Displacement of [3H]-PGD2 from human prostanoid DP2 receptor expressed in human 293T cells by liquid scintillation counting in presence of 0.2 % human serum albumin. Format: cell-based. In short, it runs like this:
as §1

Data set [3] addresses T2, Prostaglandin D2 receptor (Homo sapiens, UniProt Q13258).
T2 sequence (Q13258 whole entry): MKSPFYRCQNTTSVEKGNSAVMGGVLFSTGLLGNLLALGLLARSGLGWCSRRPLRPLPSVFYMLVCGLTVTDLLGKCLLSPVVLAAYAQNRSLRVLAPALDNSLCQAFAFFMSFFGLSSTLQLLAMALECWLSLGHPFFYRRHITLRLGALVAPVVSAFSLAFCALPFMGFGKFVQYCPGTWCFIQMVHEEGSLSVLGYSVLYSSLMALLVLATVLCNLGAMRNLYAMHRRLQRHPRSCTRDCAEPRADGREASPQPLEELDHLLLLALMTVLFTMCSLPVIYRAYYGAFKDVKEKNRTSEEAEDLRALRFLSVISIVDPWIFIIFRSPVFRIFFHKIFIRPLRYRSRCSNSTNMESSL
The data set is described as follows: Displacement of [3H]-PGD2 from human DP1 receptor expressed in human platelet membranes. The data set is classed as cell membranes.

Data set [4] concerns the target hERG (KCNH2) (Homo sapiens, UniProt Q12809). The data set is described as follows: Inhibition of human ERG at 10 uM by patch clamp assay. The procedure, abridged: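 hERG inhibition was measured by patch clamp, performed by an external contract laboratory.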
In general terms: Patch clamp records ionic current or voltage across a cell membrane.

The target of data set [5] is Cytochrome P450 2D6 (Homo sapiens, UniProt P10635). The data set is described as follows: Inhibition of human CYP2D6. Format: ADME.
Data set [6] addresses Cytochrome P450 2C9 (Homo sapiens, UniProt P11712). The data set is described as follows: Inhibition of human CYP2C9. Format: ADME.
In data set [7] the target is T3, Thromboxane A2 receptor (Homo sapiens, UniProt P21731).
T3 sequence (P21731 whole entry): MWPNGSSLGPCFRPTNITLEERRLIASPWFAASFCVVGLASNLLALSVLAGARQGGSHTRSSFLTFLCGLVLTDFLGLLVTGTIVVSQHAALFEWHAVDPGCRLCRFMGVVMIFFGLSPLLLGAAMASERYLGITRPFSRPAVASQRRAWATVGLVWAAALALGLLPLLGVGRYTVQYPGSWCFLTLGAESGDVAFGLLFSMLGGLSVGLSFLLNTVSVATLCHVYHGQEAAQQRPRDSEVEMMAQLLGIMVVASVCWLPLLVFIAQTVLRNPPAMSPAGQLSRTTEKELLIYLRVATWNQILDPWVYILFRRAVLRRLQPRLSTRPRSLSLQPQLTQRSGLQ
Put plainly: Displacement of [3H]-SQ-29,548 from human TP receptor expressed in human platelet membranes. The data set is classed as cell membranes. In short, it runs like this: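 TP binding was measured with human platelet membranes and ³H-SQ-29,548 as radioligand.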

The target of data set [8] is Cytochrome P450 3A4 (Homo sapiens, UniProt P08684). The data set is described as follows: Inhibition of human CYP3A4. Format: ADME.
A short description of data set [9]: Oral bioavailability in dog at 5 mg/kg. The data set is classed as ADME, organism-based, Canis lupus familiaris. To be noted: in vivo. In short, it runs like this: (§2)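 Dog dosing used the sodium salt, given IV at 2 mpk in saline and PO at 5 mpk in 0.5% Methocel.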
Data set [10] can be described thus: Half life in dog at 2 mg/kg, iv and 5 mg/kg, po. The settings on record: in vivo. Format: ADME, organism-based, Canis lupus familiaris. The procedure, abridged:
as §2

Data set [11] in a line: Half life in rat at 2 mg/kg, iv. To be noted: in vivo. On the set-up: dose 2 mg/kg, route intravenous. Format: ADME, organism-based. In short, it runs like this:
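Rat dosing used the sodium salt, given IV at 2 mpk in water.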

Data set [12] deals with Prostacyclin receptor (Homo sapiens, UniProt P43119). The data set is described as follows: Displacement of [3H]-iloprost from human prostanoid IP receptor expressed in human 293T cells membranes. Format: cell membranes. In short, it runs like this: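 IP binding was measured with membranes from hIP/293 cells and ³H-iloprost as radioligand.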
Data set [13] is described as follows: Oral bioavailability in rat at 10 mg/kg. The settings on record: in vivo.
Data set [14] relates to Mus musculus. The data set is described as follows: Antiallergic effect in ovalbumin-sensitized BALB/c mouse allergic rhinitis model assessed as reduction in sneezing symptoms at 10 mg/kg, po administered 1 hr prior to OVA challenge on days 31 and 32 measured for 8 mins immediately after OVA challenge on day 32. The data set is classed as functional, organism-based. Also on record: dose 10 mg/kg. The procedure, abridged: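 Female BALB/c mice sensitized with intraperitoneal OVA (10 µg in Alum) on days 0 and 7, then given nasal OVA challenge. Compound or water vehicle was dosed orally 1 h before challenge on days 31 and 32 only. Sneezing was counted over an 8 min session immediately after the day 32 challenge. n = 4–10 mice per group, means ± SEM, Dunnett's test after ANOVA versus vehicle.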

The source made the active and inactive calls. No cut-off for these calls is given here.

Chain of Cytochrome P450 2C9 (P11712 whole entry): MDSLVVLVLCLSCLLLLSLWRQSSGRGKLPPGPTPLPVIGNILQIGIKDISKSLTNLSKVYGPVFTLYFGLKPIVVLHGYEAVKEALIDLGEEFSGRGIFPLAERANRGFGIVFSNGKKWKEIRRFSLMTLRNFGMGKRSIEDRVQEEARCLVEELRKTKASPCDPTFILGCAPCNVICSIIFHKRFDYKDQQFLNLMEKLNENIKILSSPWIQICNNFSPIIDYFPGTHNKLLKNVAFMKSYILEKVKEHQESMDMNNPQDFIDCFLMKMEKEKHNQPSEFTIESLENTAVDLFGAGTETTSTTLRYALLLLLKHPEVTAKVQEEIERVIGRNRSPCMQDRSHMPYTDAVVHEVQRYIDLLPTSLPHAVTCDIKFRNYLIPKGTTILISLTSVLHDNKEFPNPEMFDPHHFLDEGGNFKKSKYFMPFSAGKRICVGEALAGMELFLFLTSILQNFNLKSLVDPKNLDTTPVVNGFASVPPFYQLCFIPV
Chain of hERG (KCNH2) (Q12809 whole entry): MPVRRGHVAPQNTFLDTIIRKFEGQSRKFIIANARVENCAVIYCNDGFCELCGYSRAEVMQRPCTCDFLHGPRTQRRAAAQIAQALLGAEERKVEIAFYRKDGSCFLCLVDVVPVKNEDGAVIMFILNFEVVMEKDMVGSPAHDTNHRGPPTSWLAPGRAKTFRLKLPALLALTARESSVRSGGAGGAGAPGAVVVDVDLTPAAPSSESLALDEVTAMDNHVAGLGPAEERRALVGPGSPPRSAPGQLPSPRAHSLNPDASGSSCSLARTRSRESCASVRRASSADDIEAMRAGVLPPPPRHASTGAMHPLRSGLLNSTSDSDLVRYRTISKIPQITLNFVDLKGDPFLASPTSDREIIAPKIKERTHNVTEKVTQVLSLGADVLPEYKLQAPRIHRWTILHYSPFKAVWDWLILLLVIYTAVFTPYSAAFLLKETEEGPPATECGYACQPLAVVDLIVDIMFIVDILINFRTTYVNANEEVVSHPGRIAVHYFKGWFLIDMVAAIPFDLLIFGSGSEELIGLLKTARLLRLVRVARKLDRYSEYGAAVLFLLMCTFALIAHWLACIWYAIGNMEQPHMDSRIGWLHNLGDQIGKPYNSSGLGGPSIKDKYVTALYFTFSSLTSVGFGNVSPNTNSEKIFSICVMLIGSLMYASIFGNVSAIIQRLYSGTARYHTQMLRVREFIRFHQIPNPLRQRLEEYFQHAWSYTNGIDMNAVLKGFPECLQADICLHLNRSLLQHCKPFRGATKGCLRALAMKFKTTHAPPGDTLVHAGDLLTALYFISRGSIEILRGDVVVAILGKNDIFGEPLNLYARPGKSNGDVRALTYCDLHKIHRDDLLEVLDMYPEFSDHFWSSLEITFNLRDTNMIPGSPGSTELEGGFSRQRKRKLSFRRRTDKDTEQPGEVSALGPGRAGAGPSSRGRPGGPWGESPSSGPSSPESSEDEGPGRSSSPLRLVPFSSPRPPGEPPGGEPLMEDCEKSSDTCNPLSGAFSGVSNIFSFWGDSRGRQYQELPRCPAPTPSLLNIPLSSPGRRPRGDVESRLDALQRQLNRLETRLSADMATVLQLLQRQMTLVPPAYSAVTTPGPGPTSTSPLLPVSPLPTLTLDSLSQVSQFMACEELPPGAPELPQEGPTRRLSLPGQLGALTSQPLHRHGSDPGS
Chain of Cytochrome P450 3A4 (P08684 whole entry): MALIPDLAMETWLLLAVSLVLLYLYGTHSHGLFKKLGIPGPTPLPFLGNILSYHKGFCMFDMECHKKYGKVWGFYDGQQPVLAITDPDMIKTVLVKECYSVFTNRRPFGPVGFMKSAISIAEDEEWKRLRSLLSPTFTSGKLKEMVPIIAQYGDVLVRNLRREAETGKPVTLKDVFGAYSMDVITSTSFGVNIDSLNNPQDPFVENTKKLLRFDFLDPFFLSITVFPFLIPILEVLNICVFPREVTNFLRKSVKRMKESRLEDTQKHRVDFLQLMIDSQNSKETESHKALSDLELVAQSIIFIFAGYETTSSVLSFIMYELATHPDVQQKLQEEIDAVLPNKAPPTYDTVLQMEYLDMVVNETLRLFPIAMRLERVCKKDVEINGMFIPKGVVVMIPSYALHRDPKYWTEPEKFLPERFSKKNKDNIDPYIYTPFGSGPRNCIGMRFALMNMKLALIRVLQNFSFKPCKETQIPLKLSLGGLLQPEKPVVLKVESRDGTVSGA
Chain of Cytochrome P450 2D6 (P10635 whole entry): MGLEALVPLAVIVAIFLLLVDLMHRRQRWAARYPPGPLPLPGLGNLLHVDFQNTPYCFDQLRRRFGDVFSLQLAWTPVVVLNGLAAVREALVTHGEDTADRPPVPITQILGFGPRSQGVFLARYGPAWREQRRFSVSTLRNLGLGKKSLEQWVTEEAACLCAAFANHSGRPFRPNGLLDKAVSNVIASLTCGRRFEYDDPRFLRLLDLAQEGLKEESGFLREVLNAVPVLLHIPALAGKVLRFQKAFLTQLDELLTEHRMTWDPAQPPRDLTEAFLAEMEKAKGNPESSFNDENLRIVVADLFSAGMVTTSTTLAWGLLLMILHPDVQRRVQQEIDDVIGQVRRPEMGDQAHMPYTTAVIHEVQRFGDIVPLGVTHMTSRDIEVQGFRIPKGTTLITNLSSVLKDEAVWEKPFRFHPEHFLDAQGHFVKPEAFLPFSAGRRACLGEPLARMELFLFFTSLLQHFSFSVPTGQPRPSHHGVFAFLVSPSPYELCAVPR
Chain of Prostacyclin receptor (P43119 whole entry): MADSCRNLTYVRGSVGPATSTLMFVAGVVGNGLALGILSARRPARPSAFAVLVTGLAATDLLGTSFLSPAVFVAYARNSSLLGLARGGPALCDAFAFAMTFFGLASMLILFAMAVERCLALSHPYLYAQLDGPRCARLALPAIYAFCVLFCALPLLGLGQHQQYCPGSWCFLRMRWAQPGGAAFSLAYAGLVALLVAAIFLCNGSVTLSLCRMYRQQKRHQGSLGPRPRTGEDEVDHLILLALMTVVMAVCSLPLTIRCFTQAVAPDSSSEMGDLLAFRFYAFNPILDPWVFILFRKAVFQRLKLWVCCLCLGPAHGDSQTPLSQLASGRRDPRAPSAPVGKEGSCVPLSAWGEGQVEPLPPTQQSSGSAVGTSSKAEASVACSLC

Consider `COc1ccc(CC(=O)O)cc1-c1ccc(C(F)(F)F)cc1CNC(=O)OCc1ccccc1`, for which the IC50 worked out at 0.045 µM in data set [1] and 0.238 µM in data set [2].
In the case of `COc1ccc(CC(=O)O)cc1-c1ccc(C(F)(F)F)cc1CNCCc1ccccc1`, the IC50 in [1] came out at 3.4 µM; in data set [2], 11 µM.
For `C[C@H]1[C@@H](c2ccccc2)OC(=O)N1Cc1cc(C(F)(F)F)ccc1-c1ccccc1CCC(=O)O`, in that order: 11 µM and 38 µM.
Take `CCN(Cc1cc(C(F)(F)F)ccc1-c1cc(CC(=O)O)ccc1OC)C(=O)OC`: the 50% inhibitory concentration (IC50) in data set [3] was 36.4 µM; in [1] it was 0.009 µM; in data set [2], 0.016 µM; in data set [5], over 30 µM; in [6], over 30 µM; in data set [7], 67.4 µM. Further, the IC50 in data set [8] was over 30 µM. In [4], this molecule registered an inhibition at 10 µM of 5.9%.
`COc1ccc(CC(=O)O)cc1-c1ccc(C(F)(F)F)cc1CN(C(=O)OCc1ccccc1)C1CCCC1`: the IC50 in data set [1] was 0.011 µM; in data set [2], 0.053 µM.
For `COC(=O)N(CCc1ccccc1)Cc1cc(C(F)(F)F)ccc1-c1cc(CC(=O)O)ccc1OC` the same measures were 0.024 µM and 0.062 µM.
With `C[C@H]1[C@@H](c2ccccc2)OC(=O)N1Cc1cc(F)ccc1-c1ccc(CC(=O)O)cc1`, the IC50 in [1] was determined as 0.36 µM; in [2], 1.8 µM.
Take `CCN(Cc1cc(C(F)(F)F)ccc1-c1cc(CC(=O)O)ccc1OC)C(=O)OCc1ccccc1`: the bioavailability is 89% in data set [9] and 77% in data set [13]. For the same molecule, the values for the half-life in data set [10] and in [11] were 7.4 h and 8.7 h, respectively. Moreover, the IC50 in data set [12] was 56.2 µM; in data set [3], 4 µM; in data set [5] it was over 30 µM; in data set [6] it was 18 µM; in data set [7], 23 µM; in [8], 18 µM. The result in [14] was Active.
As to `C[C@H]1[C@@H](c2ccccc2)OC(=O)N1Cc1cc(C(F)(F)F)ccc1-c1cccc(C(=O)O)c1`, the figures for the half-inhibitory concentration (IC50) in data set [1] and in [2] were 27 µM and 91 µM, respectively.
Turning to `COc1ccc(CC(=O)O)cc1-c1ccccc1CN1C(=O)O[C@H](c2ccccc2)[C@@H]1C`, the IC50 stood at 0.88 µM in data set [1] and 2 µM in [2].
For `C[C@H]1[C@@H](c2ccccc2)OC(=O)N1Cc1cc(C(F)(F)F)ccc1-c1cccc(CC(=O)O)c1`, in that order: 0.34 µM and 3 µM.
For `COc1ccc(CC(=O)O)cc1-c1ccc(F)cc1CN1C(=O)O[C@H](c2ccccc2)[C@@H]1C` the same measures were 0.36 µM and 1.3 µM.
`COc1ccc(CC(=O)O)cc1-c1ccc(C(F)(F)F)cc1CN1C(=O)O[C@H](c2ccccc2)[C@@H]1C`: the IC50 in [3] was 31.3 µM; in [1], 0.18 µM; in data set [2] it was 4.5 µM; in data set [5], over 30 µM; in data set [6], over 30 µM; in data set [7], 63.7 µM. The molecule further gave a 50% inhibitory concentration (IC50) in [8] of over 30 µM.
Turning to `COC(=O)N(Cc1ccccc1)Cc1cc(C(F)(F)F)ccc1-c1cc(CC(=O)O)ccc1OC`, the IC50 in [3] is 12.6 µM; in data set [1] it was 0.008 µM; in data set [2], 0.031 µM; in data set [5], over 30 µM; in [6], over 30 µM; in [7] it was 62.4 µM. Besides, the IC50 in data set [8] is over 30 µM. Besides, the inhibition at 10 µM in data set [4] turned out to be 1.2%.
`CCN(Cc1cc(C(F)(F)F)ccc1-c1cc(CC(=O)O)ccc1OC)C(=O)OCc1ccccc1Cl`: the IC50 worked out at 0.003 µM in [1] and 0.011 µM in data set [2].
For the molecule `CCN(Cc1cc(C(F)(F)F)ccc1-c1cc(CC(=O)O)ccc1OC)C(=O)OCc1ccc(Cl)cc1`, the IC50 was 33 µM in [12]; 4 µM in data set [3]; 0.003 µM in data set [1]; 0.007 µM in data set [2]; over 30 µM in [5]; 18 µM in [6]. The IC50 in [7] is 11.3 µM; in [8], 21 µM. For the same molecule, in data set [4], the inhibition at 10 µM was determined as 22%.
For `C[C@H]1[C@@H](c2ccccc2)OC(=O)N1Cc1cc(C(F)(F)F)ccc1-c1cccc(CCC(=O)O)c1`, the IC50 in data set [1] was 9.8 µM; in data set [2], 75 µM.
For the molecule `COc1ccc(-c2cc(CC(=O)O)ccc2OC)c(CN2C(=O)O[C@H](c3ccccc3)[C@@H]2C)c1`, the results for the IC50 in data set [1] and in [2] were 1.3 µM and 6.1 µM, respectively.
For `CCN(Cc1cc(C(F)(F)F)ccc1-c1cc(CC(=O)O)ccc1OC)C(=O)OCc1cccc(Cl)c1` the same measures were 0.002 µM and 0.01 µM.
Turning to `C[C@H]1[C@@H](c2ccccc2)OC(=O)N1Cc1cc(C(F)(F)F)ccc1-c1ccccc1CC(=O)O`, the half-inhibitory concentration (IC50) in data set [1] is 41 µM; in [2], 62 µM.
For `COc1ccc(CC(=O)O)cc1-c1ccc(C(F)(F)F)cc1CN(C)C(=O)OCc1ccccc1` the same measures were 0.004 µM and 0.018 µM.
Take `CCN(Cc1cc(C(F)(F)F)ccc1-c1cc(CC(=O)O)ccc1OC)C(=O)OCc1cc(F)cc(F)c1`: the IC50 was 0.003 µM in data set [1] and 0.011 µM in data set [2].

As a reminder, the IC50 is the concentration at which inhibition is half-maximal. In general, inhibition refers to the percentage by which the read-out fell short of the control. The low end stands for a weak effect, the high end for a strong effect. By bioavailability is commonly meant dose-corrected exposure relative to a reference, in per cent. Low values mean little systemic uptake, high ones much systemic uptake. The half-life is the time in which the quantity being followed falls by half.
